Bioassay records (PubChem BioAssay)
CHOP inh = blocks CHOP induction under ER stress | CHO-K1 CHOP-promoter luciferase, tunicamycin-induced, 15-18 h | inhibition, % at 10 µM | hit rate 3.8% among 220,000;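 active = compounds that reduced the stress-induced luciferase reporter signal by more than about 70% of percent inhibition, limit read from the data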;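 also: 0% = tunicamycin plus vehicle and 100% = wells without tunicamycin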
PKD1 kinase inh = blocks activity of human protein kinase D1. PKD1 kinase fluorescence polarization assay. inhibition, % (concentration not given with the values). hit rate 0.056% among 200,000
Rad51 HR inh = Rad51 (human) homologous recombination inhibition; hRad51 DNA strand exchange, fluorescence dequenching; Q06609; inhibition, % at 10 µM; hit rate 0.085% among 200,000;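 active = inhibition above 40% at the single screening dose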;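 also: 0% = DMSO control wells and 100% = blanks with heterologous ssDNA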
Target sequence (Q06609 whole entry, looked up): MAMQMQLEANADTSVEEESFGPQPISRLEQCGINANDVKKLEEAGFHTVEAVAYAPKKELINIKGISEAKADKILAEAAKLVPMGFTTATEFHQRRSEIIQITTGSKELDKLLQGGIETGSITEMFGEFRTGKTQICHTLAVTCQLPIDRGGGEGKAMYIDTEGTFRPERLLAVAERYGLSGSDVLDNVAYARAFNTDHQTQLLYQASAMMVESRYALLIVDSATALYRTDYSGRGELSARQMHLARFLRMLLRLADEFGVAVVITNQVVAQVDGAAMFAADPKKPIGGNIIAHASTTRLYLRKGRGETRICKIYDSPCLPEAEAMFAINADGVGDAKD
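Test system: preformed human Rad51 ssDNA filaments; also added: Donor/quencher-labelled 47-bp dsDNA substrate; doses: 10 µM final, single point; times: 37 °C 15-min filament assembly, 30-min compound preincubation, 15-min exchange; detection: FRET fluorescence dequenching, excitation 485 nm, emission 520 nm; read-out basis: Fluorescence-based percent inhibition, control- and blank-normalised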
Lmaj promast = reduces viability of Leishmania major promastigotes; resazurin fluorescence viability; inhibition, % at 10 µM; hit rate 9% among 200,000; AID 1063;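 also: promastigotes grown with compound for 44 hours at 28 °C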
Arbovirus inh = blocks arbovirus infection; arbovirus infection cell-based antiviral screen; inhibition, % at 10 µM; hit rate 0.37% among 200,000; in the data active = inhibition above about 30%
Wee1 degr inh = blocks degradation of human Wee1 kinase; P30291; HeLa Luc-Wee1K328M stability, luciferase luminescence; 100% = proteasome inhibitor MG132 effect; reporter increase, % at 5 µM; hit rate 1.2% among 220,000;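 active = activation above the mean of all tested compounds plus 3 SD, set per screening run, cut at about 8.8% in these data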;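 also: cells exposed to compound for 20 h before luminescence read; 0% = DMSO alone and 100% = MG132 at 30 µM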
L major 1uM = blocks Leishmania major promastigote growth at 1 uM, repeat screen. shares compounds with Lmaj promast. L. major promastigote growth, resazurin fluorescence, 48 h. inhibition, % at 1 µM. hit rate 13% among 1,100. AID 1258;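 active = inhibition above about 50% in both repeat tests, limit read from the data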
An asterisk follows results filed as active; x = no result shown. Shown are actives, neighbours in structure and some others; about 12% of the full set was active somewhere. Rule as the data show it, unless noted: active = inhibition above about 50%; inactive = the rest.

SMILES	CHOP inh	PKD1 kinase inh	Rad51 HR inh	Lmaj promast	Arbovirus inh	Wee1 degr inh	L major 1uM
CC(C)C(=O)Nc1cccc2nsnc12	21	-15	4	4	11	0	x
CCOC(=O)c1sc(NC(=O)C(C)C)c(C#N)c1C	-7	4	27	-1	-6	0	x
Cc1cc(C(C)(C)C)cc(C)c1Cn1c2[n+](c3ccc(C(F)(F)F)cc31)CCCCC2	22	-2	0	100*	-11	1	37
Clc1cccc(Sc2ccc(-c3ccccn3)s2)c1	3	x	-1	x	x	-1	x
COc1ccc(-n2c(C)cc(C(=O)CSc3nn4c(=O)c(C(C)(C)C)nnc4s3)c2C)cc1	39	-9	-39	64*	21	3	6
COc1cc(CNCC(C)C)cc(Br)c1OCC(=O)Nc1ccccc1	9	-12	-35	100*	14	-1	45
Cc1ccc(F)cc1NC(=O)C1CC(=O)N(CCc2ccccc2)C1 (stereo unspecified)	-9	-3	-1	-9	11	2	x
O=C(Nc1ccc(CN2CCCCC2)cc1)Nc1ccc(Br)cc1Cl	12	0	-3	31	-26	5	x
COC(=O)C(CC(=O)c1ccc(Br)cc1)n1ccnc1 (stereo unspecified)	6	-13	x	79*	-6	0	26
Cc1ccc(CN2CCN(CC(=O)N/N=C/c3c[nH]c4ccccc34)CC2)cc1	16	2	0	-1	-4	3	x
Cc1cc(C)c2nc(N3CCCC(C(=O)NCCCN4CCOCC4)C3)sc2c1 (stereo unspecified)	22	-6	0	2	11	1	x
O=[N+]([O-])c1ccc(-n2cnc3ccccc32)c([N+](=O)[O-])c1	-1	2	x	100*	-15	-2	22
COc1ccccc1CCc1nnc(CCC(=O)NC(C)Cn2nc(C)cc2C)o1 (stereo unspecified)	-2	-11	-14	4	4	-1	x
COc1ccccc1CNc1nc2ccccc2n1CCN1CCCCC1	11	-17	-35	61*	-4	2	9
O=C(C1=C[C@H](c2ccc(Br)cc2)C[C@H](OCCCCO)O1)N1CCN(Cc2ccc3c(c2)OCO3)CC1	12	-3	-2	84*	-18	-1	-12
CCN(CC)CCOc1cc2c(nn1)Oc1ccccc1N2C	37	0	1	100*	-16	1	9
O=Nc1c2cc(-c3ccccc3)[nH]nc-2c2ccccc12	92*	-1	9	65*	-11	6	54*
O=C1CC(Cc2ccccc2)C(=O)N1CCCn1ccnc1 (stereo unspecified)	12	-16	x	99*	2	4	-5
CCOC(=O)c1cnn(-c2nc(SC)nc3sc4c(c23)CCCC4)c1N	24	0	-4	60*	1	-2	-1
CCCCNc1cc(NC(C)=O)cc2cc(OC)c(OC)cc12	x	4	0	100*	-12	0	-19
O=C1CCCc2c1cc(-c1ccccc1)n2-c1ccc(O)cc1	-3	-4	-4	53*	2	3	-22
NC(=O)c1ccccc1NC(=O)Nc1ccc(F)c(Cl)c1	11	4	1	7	12	-3	x
COc1cc(-n2c(N)c(C(=O)NCc3ccco3)c3nc4ccccc4nc32)cc(OC)c1OC	23	-3	x	12	-7	2	x
Cc1ccc(/C=C(\NC(=O)c2ccccc2)C(=O)OCc2ccccc2)cc1	23	-20	-5	63*	-3	6	-2
CCN=c1scc(-c2ccc3c(c2)NC(=O)CO3)n1N=C1CCCC1	x	11	-19	0	-9	-2	x
SMILES	CHOP inh	PKD1 kinase inh	Rad51 HR inh	Lmaj promast	Arbovirus inh	Wee1 degr inh	L major 1uM
CCN1C(=O)NC2=C(C(=O)c3ccccc32)C1c1ccccc1F (stereo unspecified)	53	3	0	100*	-12	-3	29
Cc1ccc(-c2cc(N)n(-c3ccc(F)cc3)n2)cc1	15	-2	8	13	-4	3	x
Cc1cccc(N/C(N)=N/c2nc(C)cc(C)n2)c1	11	5	0	14	-7	1	x
CC1CCC2(CC1)NC(=O)N(CC(=O)c1cn(CCC#N)c3ccccc13)C2=O (stereo unspecified)	12	x	-1	x	x	-3	x
C[C@H]1CC[C@H]2C(=O)N3[C@H](c4cccc(N5CCCC5=O)c4)[C@@H](C)CC[C@H]3C(=O)N2[C@@H]1c1cccc(N2CCCC2=O)c1	9	1	x	82*	9	-1	-14
O=C(Cc1ccccc1[N+](=O)[O-])NCCCN1CCOCC1	-8	2	13	0	2	7	x
O=C(Nc1nc(-c2cccc([N+](=O)[O-])c2)cs1)C(c1ccccc1)c1ccccc1	28	-9	-1	59*	-10	-1	-2
CCCn1c(SCC(=O)N2CCN(c3ccccc3)CC2)nc2ccccc2c1=O	23	-2	5	12	7	-2	x
CCOc1ccc(C2=Nc3ccccc3C(c3ccc(N4CCOCC4)cc3)=NN2)cc1	-14	1	x	63*	-19	-1	-2
CCOC(=O)c1ccccc1NC(=O)c1ccccc1N(C)S(C)(=O)=O	51	-4	x	90*	-2	-3	-3
C(=N\c1nc2ccccc2n1CCN1CCCCC1)/c1ccc2c(c1)OCO2	-5	2	3	2	11	2	x
CCOC(=O)C1=C(COc2ccc(F)cc2Cl)NC(=O)NC1c1cc(C)ccc1C (stereo unspecified)	61	8	-6	1	-7	1	x
CN(C)S(=O)(=O)c1cccc(C(=O)OCC(=O)N2c3ccccc3NC(=O)C2(C)C)c1	22	-2	2	-3	1	0	x
CCS(=O)(=O)c1nnnn1-c1ccccc1S(C)(=O)=O	15	-9	4	54*	9	-2	0
CCOc1ccc(-n2cc(C(=O)Nc3ccc(Cl)cn3)c3cc(OC)c(OC)cc3c2=O)cc1	39	6	-3	-7	-12	0	x
O=C(COc1cccc(Cl)c1)Nc1ccc(N2CCOCC2)cc1	11	1	16	-2	-9	3	x
Cc1cccc(-n2cnc(C(=O)O)c2)n1	-11	-3	-10	-6	-4	1	x
OC12CCCCC1C(c1ccc3c(c1)OCO3)N(Cc1ccccc1F)CC2 (stereo unspecified)	69	-3	x	60*	-16	1	3
c1cc2c(cc1C1CCCCC1)c1c3n2CCN=C3CCC1	-23	-6	-8	101*	-36	2	15
